Measured values: ChEMBL document CHEMBL3102798, “Stapled Vasoactive Intestinal Peptide (VIP) Derivatives Improve VPAC2 Agonism and Glucose-Dependent Insulin Secretion” (ACS Med Chem Lett, 2013)
pEC50: −log10 of the molar value. Active and inactive are the calls of the source. No cut-off for these calls is given here. Bridge positions count the residues as written; N and C are the ends. Peptide text beside a SMILES is read from it.

Columns and labels:
[1] = target: T1, Vasoactive intestinal polypeptide receptor 2 (Homo sapiens, UniProt P41587); assay: Agonist activity at human VPAC2 expressed in CHO Flp-in cells assessed as accumulation of cAMP after 30 mins by TR-FRET assay; format: functional, cell-based
T1 sequence (P41587 whole entry): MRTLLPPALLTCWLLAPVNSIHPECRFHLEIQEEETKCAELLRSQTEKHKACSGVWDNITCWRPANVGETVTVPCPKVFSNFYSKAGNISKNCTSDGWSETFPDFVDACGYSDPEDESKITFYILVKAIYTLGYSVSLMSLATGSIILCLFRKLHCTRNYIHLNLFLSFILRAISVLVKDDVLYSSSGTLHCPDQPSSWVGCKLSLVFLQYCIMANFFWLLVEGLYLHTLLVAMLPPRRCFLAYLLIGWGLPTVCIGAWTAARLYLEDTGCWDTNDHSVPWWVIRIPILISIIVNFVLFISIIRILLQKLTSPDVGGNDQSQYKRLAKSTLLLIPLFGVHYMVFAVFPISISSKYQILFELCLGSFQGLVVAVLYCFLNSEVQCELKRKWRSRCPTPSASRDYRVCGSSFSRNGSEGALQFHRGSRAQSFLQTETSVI

[2] = Stability of the compound in phosphate buffer assessed as compound remaining at pH 7.4 after 15 mins by LC-MS-MS analysis in presence of trypsin; format: ADME; conditions: phosphate buffer with trypsin, read-out: Stability
Pancreatic islet [3] = assay: Induction of 8 mM glucose-induced insulin secretion in Han Wistar rat pancreatic islets at 10 to 100 nM after 2 hrs by HTRF assay; format: functional
Outline: (§1)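 Isolated rat pancreatic islets were incubated with peptide in 8 mM glucose, and insulin secretion was measured. Data are mean ±SE (n > 3), and significance was tested against vehicle-treated samples.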

[4] = Apparent passive permeability across apical to basolateral side in human Caco2 cells at 10 uM after 30 to 60 mins by LC/MS analysis; format: ADME, cell-based; conditions: Caco-2
Pancreatic islet [5] = assay: Induction of 8 mM glucose-induced insulin secretion in Han Wistar rat pancreatic islets at 100 nM after 2 hrs by HTRF assay; format: functional; outline: as §1
[6] = Half life in human at 3.3 pmol/kg/min, iv administered as infusion; format: ADME, organism-based; conditions: in vivo
Pancreatic islet [7] = assay: Induction of 8 mM glucose-induced insulin secretion in Han Wistar rat pancreatic islets at 1 to 100 nM after 2 hrs by HTRF assay; format: functional; outline: as §1
Pancreatic islet [8] = assay: Induction of 8 mM glucose-induced insulin secretion in Han Wistar rat pancreatic islets after 2 hrs by HTRF assay; format: functional
Outline: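 Isolated rat pancreatic islets were incubated with 8 mM glucose plus peptide over a range of concentrations, and secreted insulin was measured. Data are mean (±SE), n > 3, and were compared with vehicle-treated samples (p < 0.05, 0.01, 0.001).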

CC[C@H](C)[C@H](NC(=O)[C@H](CO)NC(=O)[C@H](CC(N)=O)NC(=O)[C@H](CC(C)C)NC(=O)[C@H](Cc1ccc(O)cc1)NC(=O)[C@H](CCCCN)NC(=O)[C@H](CCCCN)NC(=O)[C@@H](NC(=O)[C@H](C)NC(=O)[C@]1(C)CCCC/C=C\CCCC[C@](C)(NC(=O)[C@H](CCCNC(=N)N)NC(=O)[C@@H](NC(=O)[C@H](Cc2ccc(O)cc2)NC(=O)[C@H](CC(N)=O)NC(=O)[C@H](CC(=O)O)NC(=O)[C@@H](NC(=O)[C@H](Cc2ccccc2)NC(=O)[C@@H](NC(=O)[C@H](C)NC(=O)[C@H](CC(=O)O)NC(=O)[C@H](CO)NC(=O)[C@@H](N)Cc2cnc[nH]2)C(C)C)[C@@H](C)O)[C@@H](C)O)C(=O)N[C@@H](CCCNC(=N)N)C(=O)N[C@@H](CCCCN)C(=O)N[C@@H](CCC(N)=O)C(=O)N1)C(C)C)C(=O)N[C@@H](CC(C)C)C(=O)N[C@@H](CC(N)=O)C(=O)NCC(=O)N[C@@H](CCCCN)C(=O)O
pEC50 [1]: 10.31 | remaining at 0.25 h [2]: 1.5% | Activity (Pancreatic islet [3]): Active | Papp A→B at 10 µM [4]: < 0.1 ×10⁻⁶ cm/s

C=CCCC[C@](C)(NC(=O)[C@H](CCC(N)=O)NC(=O)[C@H](CCCCN)NC(=O)[C@H](CCCNC(=N)N)NC(=O)[C@](C)(CCCC=C)NC(=O)[C@H](CCCNC(=N)N)NC(=O)[C@@H](NC(=O)[C@H](Cc1ccc(O)cc1)NC(=O)[C@H](CC(N)=O)NC(=O)[C@H](CC(=O)O)NC(=O)[C@@H](NC(=O)[C@H](Cc1ccccc1)NC(=O)[C@@H](NC(=O)[C@H](C)NC(=O)[C@H](CC(=O)O)NC(=O)[C@H](CO)NC(=O)[C@@H](N)Cc1cnc[nH]1)C(C)C)[C@@H](C)O)[C@@H](C)O)C(=O)N[C@@H](C)C(=O)N[C@H](C(=O)N[C@@H](CCCCN)C(=O)N[C@@H](CCCCN)C(=O)N[C@@H](Cc1ccc(O)cc1)C(=O)N[C@@H](CC(C)C)C(=O)N[C@@H](CC(N)=O)C(=O)N[C@@H](CO)C(=O)N[C@H](C(=O)N[C@@H](CC(C)C)C(=O)N[C@@H](CC(N)=O)C(=O)NCC(=O)N[C@@H](CCCCN)C(=O)O)[C@@H](C)CC)C(C)C
Activity (Pancreatic islet [5]): Active

H-HSDAVFTDNYTRLRKQEAVKKYLNSILNGK-OH
pEC50 [1]: 9.42 | remaining at 0.25 h [2]: 0.9% | Papp A→B at 10 µM [4]: < 0.1 ×10⁻⁶ cm/s | Activity (Pancreatic islet [5]): Active

CC[C@H](C)[C@H](NC(=O)[C@H](CO)NC(=O)[C@H](CC(N)=O)NC(=O)[C@H](CC(C)C)NC(=O)[C@H](Cc1ccc(O)cc1)NC(=O)[C@H](CCCCN)NC(=O)[C@H](CCCCN)NC(=O)[C@@H](NC(=O)[C@H](C)NC(=O)[C@H](CCSC)NC(=O)[C@H](CCC(N)=O)NC(=O)[C@H](CCCCN)NC(=O)[C@H](CCCN=C(N)N)NC(=O)[C@H](CC(C)C)NC(=O)[C@H](CCCN=C(N)N)NC(=O)[C@@H](NC(=O)[C@H](Cc1ccc(O)cc1)NC(=O)[C@H](CC(N)=O)NC(=O)[C@H](CC(=O)O)NC(=O)[C@@H](NC(=O)[C@H](Cc1ccccc1)NC(=O)[C@@H](NC(=O)[C@H](C)NC(=O)[C@H](CC(=O)O)NC(=O)[C@H](CO)NC(=O)[C@@H](N)Cc1c[nH]cn1)C(C)C)[C@@H](C)O)[C@@H](C)O)C(C)C)C(=O)N[C@@H](CC(C)C)C(=O)N[C@@H](CC(N)=O)C(N)=O
half-life [6]: < 1 min | remaining at 0.25 h [2]: 0.5% | Papp A→B at 10 µM [4]: < 0.1 ×10⁻⁶ cm/s

H-HSDAVFTDNYTRLRKQIAVKKYLNSILNGK-OH
Activity (Pancreatic islet [7]): Active

CC[C@H](C)[C@H](NC(=O)[C@H](CO)NC(=O)[C@H](CC(N)=O)NC(=O)[C@H](CC(C)C)NC(=O)[C@H](Cc1ccc(O)cc1)NC(=O)[C@@H]1CCCCNC(=O)CC[C@H](NC(=O)[C@H](CCC(N)=O)NC(=O)[C@H](CCCCN)NC(=O)[C@H](CCCNC(=N)N)NC(=O)[C@H](CC(C)C)NC(=O)[C@H](CCCNC(=N)N)NC(=O)[C@@H](NC(=O)[C@H](Cc2ccc(O)cc2)NC(=O)[C@H](CC(N)=O)NC(=O)[C@H](CC(=O)O)NC(=O)[C@@H](NC(=O)[C@H](Cc2ccccc2)NC(=O)[C@@H](NC(=O)[C@H](C)NC(=O)[C@H](CC(=O)O)NC(=O)[C@H](CO)NC(=O)[C@@H](N)Cc2cnc[nH]2)C(C)C)[C@@H](C)O)[C@@H](C)O)C(=O)N[C@@H](C)C(=O)N[C@@H](C(C)C)C(=O)N[C@@H](CCCCN)C(=O)N1)C(=O)N[C@@H](CC(C)C)C(=O)N[C@@H](CC(N)=O)C(=O)NCC(=O)N[C@@H](CCCCN)C(=O)O (H-HSDAVFTDNYTRLRKQEAVKKYLNSILNGK-OH; lactam 17-21)
pEC50 [1]: 10.00 | remaining at 0.25 h [2]: 0.4% | Activity (Pancreatic islet [3]): Active | Papp A→B at 10 µM [4]: < 0.1 ×10⁻⁶ cm/s

CC[C@H](C)[C@H](NC(=O)[C@H](CO)NC(=O)[C@H](CC(N)=O)NC(=O)[C@H](CC(C)C)NC(=O)[C@H](Cc1ccc(O)cc1)NC(=O)[C@H](CCCCN)NC(=O)[C@H](CCCCN)NC(=O)[C@@H](NC(=O)[C@H](C)NC(=O)[C@H](CCSC)NC(=O)[C@H](CCC(N)=O)NC(=O)[C@H](CCCCN)NC(=O)[C@H](CCCNC(=N)N)NC(=O)[C@H](CC(C)C)NC(=O)[C@H](CCCNC(=N)N)NC(=O)[C@@H](NC(=O)[C@H](Cc1ccc(O)cc1)NC(=O)[C@H](CC(N)=O)NC(=O)[C@H](CC(=O)O)NC(=O)[C@@H](NC(=O)[C@H](Cc1ccccc1)NC(=O)[C@@H](NC(=O)[C@H](C)NC(=O)[C@H](CC(=O)O)NC(=O)[C@H](CO)NC(=O)[C@@H](N)Cc1cnc[nH]1)C(C)C)[C@@H](C)O)[C@@H](C)O)C(C)C)C(=O)N[C@@H](CC(C)C)C(=O)N[C@@H](CC(N)=O)C(=O)O
Activity (Pancreatic islet [8]): Dose-dependent effect

CC[C@H](C)[C@H](NC(=O)[C@H](Cc1ccccc1)NC(=O)[C@H](CCC(=O)O)NC(=O)[C@H](CCCCN)NC(=O)[C@H](C)NC(=O)[C@H](C)NC(=O)[C@H](CCC(N)=O)NC(=O)CNC(=O)[C@H](CCC(=O)O)NC(=O)[C@H](CC(C)C)NC(=O)[C@H](Cc1ccc(O)cc1)NC(=O)[C@H](CO)NC(=O)[C@H](CO)NC(=O)[C@@H](NC(=O)[C@H](CC(=O)O)NC(=O)[C@H](CO)NC(=O)[C@@H](NC(=O)[C@H](Cc1ccccc1)NC(=O)[C@@H](NC(=O)CNC(=O)[C@H](CCC(=O)O)NC(=O)[C@H](C)NC(=O)[C@@H](N)Cc1c[nH]cn1)[C@@H](C)O)[C@@H](C)O)C(C)C)C(=O)N[C@@H](C)C(=O)N[C@@H](Cc1c[nH]c2ccccc12)C(=O)N[C@@H](CC(C)C)C(=O)N[C@H](C(=O)N[C@@H](CCCCN)C(=O)NCC(=O)N[C@@H](CCCN=C(N)N)C(=O)NCC(=O)O)C(C)C
Activity (Pancreatic islet [8]): Dose-dependent effect
